Assay results published in ChEMBL document CHEMBL4406821, “Novel dual inhibitors targeting CDK4 and VEGFR2 synergistically suppressed cancer progression and angiogenesis” (Eur J Med Chem, 2019).
Active and inactive are the calls of the source. The rule behind the calls is not given here.

Tests used:
[1] = system: T47D; assay: Induction of cell cycle arrest in human T47D cells assessed as accumulation in G2/M phase at 40 nM incubated for 36 hrs by propidium iodide staining based flow cytometry; format: functional
Outline: (§1)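 Cells were treated with graded concentrations for 36 h, then fixed overnight in 70% ice-cold ethanol at 4°C and resuspended in PBS. Staining used 50 µg/ml PI plus 5 µg/ml RNase at 37°C for 30 min. DNA content was analysed by FACS to give G0/G1, S and G2/M fractions.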

[2] = target: Insulin-like growth factor 1 receptor (Homo sapiens) (UniProt P08069); assay: Inhibition of recombinant activated human IGF1R (959 to end residues) at 1 uM using KKKSPGEYVNIEFG as substrate incubated for 40 mins in presence of [gamma-33P]-ATP by scintillation counting method relative to control
Outline: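 Kinase panel profiling at 1 μM performed by Eurofins KinaseProfiler; percent inhibition reported as mean of two independent experiments.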

[3] = target: Tyrosine-protein kinase Tec (Homo sapiens) (UniProt P42680); assay: Inhibition of activated recombinant human TEC (174 to end residues) at 1 uM using EFPIYDFLPAKKK as substrate incubated for 40 mins in presence of [gamma-33P]-ATP by scintillation counting method relative to control
[4] = target: Protein kinase C theta type (Homo sapiens) (UniProt Q04759); assay: Inhibition of recombinant human full length PKCtheta at 1 uM using histone H1 as substrate incubated for 40 mins in presence of [gamma-33P]-ATP by scintillation counting method relative to control
Sequence of Protein kinase C theta type (Homo sapiens) (Q04759 whole entry, looked up): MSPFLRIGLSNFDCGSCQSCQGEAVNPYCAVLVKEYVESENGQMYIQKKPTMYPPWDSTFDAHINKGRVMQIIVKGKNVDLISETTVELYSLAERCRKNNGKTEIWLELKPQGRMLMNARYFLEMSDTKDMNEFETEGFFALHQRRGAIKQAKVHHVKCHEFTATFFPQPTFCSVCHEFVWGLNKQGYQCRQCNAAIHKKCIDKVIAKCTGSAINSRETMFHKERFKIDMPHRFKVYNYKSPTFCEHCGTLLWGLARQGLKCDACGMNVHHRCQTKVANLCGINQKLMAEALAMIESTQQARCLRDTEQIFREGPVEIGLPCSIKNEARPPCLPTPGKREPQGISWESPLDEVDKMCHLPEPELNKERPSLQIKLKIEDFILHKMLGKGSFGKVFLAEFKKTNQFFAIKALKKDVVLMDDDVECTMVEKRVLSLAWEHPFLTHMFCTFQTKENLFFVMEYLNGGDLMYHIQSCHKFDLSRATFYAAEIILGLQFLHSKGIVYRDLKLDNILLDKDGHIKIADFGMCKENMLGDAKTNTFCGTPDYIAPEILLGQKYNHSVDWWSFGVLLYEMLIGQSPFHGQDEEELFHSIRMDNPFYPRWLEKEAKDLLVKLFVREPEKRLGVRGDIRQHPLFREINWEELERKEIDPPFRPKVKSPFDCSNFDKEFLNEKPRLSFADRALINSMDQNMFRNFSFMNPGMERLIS

[5] = system: Tyrosine-protein kinase BTK (Homo sapiens), Q06187 [R28H]; assay: Inhibition of recombinant full length human BTK R28H mutant at 1 uM using LSNLYHQGKFLQT as substrate incubated for 40 mins in presence of [gamma-33P]-ATP by scintillation counting method relative to control
Outline: (§2)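 Tested at a single 1 uM in an outsourced commercial kinase-profiling panel, read as percent inhibition. Each value is the mean of two independent experiments.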

[6] = system: PI3-kinase p110-alpha/p85-alpha (Homo sapiens), P27986+P42336 [E545K]; assay: Inhibition of recombinant human full length PI3K p110alpha/p85alpha E545K mutant at 1 uM using phosphatidylinositol 4,5-bisphosphate as substrate incubated for 40 mins in presence of [gamma-33P]-ATP by scintillation counting method relative to control; format: protein-complex assay
[7] = target: Serine/threonine-protein kinase Nek1 (Homo sapiens) (UniProt Q96PY6); assay: Inhibition of recombinant human NEK1 (1 to 505 residues) at 1 uM using RLGRDKYKTLRQIRQ as substrate incubated for 40 mins in presence of [gamma-33P]-ATP by scintillation counting method relative to control
Sequence of Serine/threonine-protein kinase Nek1 (Homo sapiens) (Q96PY6 whole entry, the tested form may be a part): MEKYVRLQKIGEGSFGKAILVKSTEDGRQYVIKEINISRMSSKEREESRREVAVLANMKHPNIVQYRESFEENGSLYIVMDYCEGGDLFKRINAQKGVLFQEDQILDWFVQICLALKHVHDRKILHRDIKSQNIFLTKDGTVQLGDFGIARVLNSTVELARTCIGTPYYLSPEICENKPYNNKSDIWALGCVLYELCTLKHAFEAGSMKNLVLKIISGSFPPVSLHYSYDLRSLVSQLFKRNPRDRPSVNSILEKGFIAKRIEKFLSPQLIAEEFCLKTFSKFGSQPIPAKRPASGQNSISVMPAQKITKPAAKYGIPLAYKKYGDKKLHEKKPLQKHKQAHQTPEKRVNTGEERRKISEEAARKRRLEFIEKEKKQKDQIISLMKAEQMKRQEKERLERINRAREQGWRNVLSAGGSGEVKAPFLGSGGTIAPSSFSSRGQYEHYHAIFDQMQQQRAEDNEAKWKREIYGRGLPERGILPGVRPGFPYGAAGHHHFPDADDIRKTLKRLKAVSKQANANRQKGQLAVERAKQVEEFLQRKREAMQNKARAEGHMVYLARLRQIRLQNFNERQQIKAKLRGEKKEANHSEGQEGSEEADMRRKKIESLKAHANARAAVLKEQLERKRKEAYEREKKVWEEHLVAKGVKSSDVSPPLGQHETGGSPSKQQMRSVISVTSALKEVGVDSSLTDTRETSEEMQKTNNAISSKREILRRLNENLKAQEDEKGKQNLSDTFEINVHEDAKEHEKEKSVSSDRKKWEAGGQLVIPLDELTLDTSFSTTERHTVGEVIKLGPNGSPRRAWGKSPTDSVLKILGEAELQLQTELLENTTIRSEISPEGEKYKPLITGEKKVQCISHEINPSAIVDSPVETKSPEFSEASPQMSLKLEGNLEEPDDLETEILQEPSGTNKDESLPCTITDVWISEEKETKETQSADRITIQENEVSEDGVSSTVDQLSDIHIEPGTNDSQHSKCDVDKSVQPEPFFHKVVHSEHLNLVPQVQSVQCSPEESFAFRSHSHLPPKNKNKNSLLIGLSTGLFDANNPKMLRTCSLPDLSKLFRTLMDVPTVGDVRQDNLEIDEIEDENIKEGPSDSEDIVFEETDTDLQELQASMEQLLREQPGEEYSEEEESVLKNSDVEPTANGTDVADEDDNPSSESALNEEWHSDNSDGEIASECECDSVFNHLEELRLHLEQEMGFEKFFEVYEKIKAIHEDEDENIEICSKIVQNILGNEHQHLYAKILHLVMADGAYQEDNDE

[8] = target: Serine/threonine-protein kinase PRP4 homolog (Homo sapiens) (UniProt Q13523); assay: Inhibition of recombinant human PRP4 (663 to end residues) at 1 uM using casein as substrate incubated for 40 mins in presence of [gamma-33P]-ATP by scintillation counting method relative to control
Sequence of Serine/threonine-protein kinase PRP4 homolog (Homo sapiens) (Q13523 whole entry): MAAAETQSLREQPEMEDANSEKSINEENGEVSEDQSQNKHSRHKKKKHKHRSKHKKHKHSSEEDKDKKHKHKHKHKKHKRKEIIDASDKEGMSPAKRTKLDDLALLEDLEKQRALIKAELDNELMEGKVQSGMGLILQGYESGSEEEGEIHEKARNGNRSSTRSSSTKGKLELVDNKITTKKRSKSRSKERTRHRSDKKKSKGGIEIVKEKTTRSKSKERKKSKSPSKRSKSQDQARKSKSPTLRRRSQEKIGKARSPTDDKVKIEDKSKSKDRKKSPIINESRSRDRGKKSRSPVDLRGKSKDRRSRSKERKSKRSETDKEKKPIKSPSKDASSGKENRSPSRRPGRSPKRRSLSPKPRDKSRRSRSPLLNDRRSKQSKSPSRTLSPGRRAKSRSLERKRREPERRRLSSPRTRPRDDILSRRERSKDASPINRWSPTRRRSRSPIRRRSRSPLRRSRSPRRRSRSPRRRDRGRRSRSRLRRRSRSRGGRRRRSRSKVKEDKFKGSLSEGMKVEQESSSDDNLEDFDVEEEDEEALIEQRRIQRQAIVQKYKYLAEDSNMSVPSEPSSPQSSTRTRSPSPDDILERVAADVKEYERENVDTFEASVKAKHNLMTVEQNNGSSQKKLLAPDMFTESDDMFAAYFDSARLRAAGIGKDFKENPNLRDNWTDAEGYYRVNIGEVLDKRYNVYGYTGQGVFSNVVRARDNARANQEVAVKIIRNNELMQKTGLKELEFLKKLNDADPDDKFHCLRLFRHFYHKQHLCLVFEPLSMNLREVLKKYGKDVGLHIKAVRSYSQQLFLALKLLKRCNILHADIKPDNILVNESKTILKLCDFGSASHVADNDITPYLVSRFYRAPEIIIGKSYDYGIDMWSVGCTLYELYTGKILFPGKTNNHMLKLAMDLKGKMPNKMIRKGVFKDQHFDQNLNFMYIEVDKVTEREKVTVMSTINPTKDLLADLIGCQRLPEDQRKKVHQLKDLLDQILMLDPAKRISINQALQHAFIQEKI

[9] = target: Maternal embryonic leucine zipper kinase (Homo sapiens) (UniProt Q14680); assay: Inhibition of recombinant human MELK (1 to 340 end residues) at 1 uM using KKLNRTLSFAEPG as substrate incubated for 40 mins in presence of [gamma-33P]-ATP by scintillation counting method relative to control
Sequence of Maternal embryonic leucine zipper kinase (Homo sapiens) (Q14680 whole entry, looked up): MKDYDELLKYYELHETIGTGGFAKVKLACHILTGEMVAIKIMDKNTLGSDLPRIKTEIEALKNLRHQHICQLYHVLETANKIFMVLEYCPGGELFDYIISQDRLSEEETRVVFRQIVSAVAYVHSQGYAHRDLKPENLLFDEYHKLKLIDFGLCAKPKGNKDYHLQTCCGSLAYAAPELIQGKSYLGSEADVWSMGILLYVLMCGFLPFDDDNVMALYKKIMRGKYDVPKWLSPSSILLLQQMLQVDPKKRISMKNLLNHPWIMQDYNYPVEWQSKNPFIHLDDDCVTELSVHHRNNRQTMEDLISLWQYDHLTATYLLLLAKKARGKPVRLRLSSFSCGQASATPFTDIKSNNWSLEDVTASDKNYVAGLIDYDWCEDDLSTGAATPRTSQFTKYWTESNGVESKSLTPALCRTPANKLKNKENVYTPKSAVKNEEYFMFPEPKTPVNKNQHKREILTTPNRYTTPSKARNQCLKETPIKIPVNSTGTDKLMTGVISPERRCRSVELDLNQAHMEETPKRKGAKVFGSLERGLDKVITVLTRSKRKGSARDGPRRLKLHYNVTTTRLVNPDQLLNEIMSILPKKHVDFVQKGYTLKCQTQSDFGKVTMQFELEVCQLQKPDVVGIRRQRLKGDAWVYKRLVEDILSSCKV

[10] = Toxicity in BALB/c mouse assessed as effect on blood parameter by measuring hemoglobin content at 40 mg/kg, po administered once two days for 4 times by hematology analyzer; conditions: in vivo
[11] = target: Protein kinase C eta type (Homo sapiens) (UniProt P24723); assay: Inhibition of recombinant human full length PKCeta (2 to end residues) at 1 uM using ERMRPRKRQGSVRRRV as substrate incubated for 40 mins in presence of [gamma-33P]-ATP by scintillation counting method relative to control
[12] = system: Platelet-derived growth factor receptor alpha (Homo sapiens), P16234 [V561D]; assay: Inhibition of recombinant human PDGFRalpha V561D mutant (550 to end residues) at 1 uM using GGMEDIYFEFMGGKKK as substrate incubated for 40 mins in presence of [gamma-33P]-ATP by scintillation counting method relative to control; outline: as §2
[13] = target: Proto-oncogene tyrosine-protein kinase receptor Ret (Homo sapiens) (UniProt P07949); assay: Inhibition of recombinant human RET (658 to end residues) at 1 uM using KKKSPGEYVNIEFG as substrate incubated for 40 mins in presence of [gamma-33P]-ATP by scintillation counting method relative to control
[14] = target: Transient receptor potential cation channel subfamily M member 7 (Homo sapiens) (UniProt Q96QT4); assay: Inhibition of recombinant human CHAK1 (1180 to end residues) at 1 uM using myelin ba as substrate incubated for 40 mins in presence of [gamma-33P]-ATP by scintillation counting method relative to control; outline: as §2
[15] = Toxicity in BALB/c mouse assessed as effect on blood parameter by measuring basophils content at 40 mg/kg, po administered once two days for 4 times by hematology analyzer; conditions: in vivo
[16] = target: Inhibitor of nuclear factor kappa-B kinase subunit beta (Homo sapiens) (UniProt O14920); assay: Inhibition of recombinant human full length IKKbeta at 1 uM using peptide as substrate incubated for 40 mins in presence of [gamma-33P]-ATP by scintillation counting method relative to control
Sequence of Inhibitor of nuclear factor kappa-B kinase subunit beta (Homo sapiens) (O14920 whole entry): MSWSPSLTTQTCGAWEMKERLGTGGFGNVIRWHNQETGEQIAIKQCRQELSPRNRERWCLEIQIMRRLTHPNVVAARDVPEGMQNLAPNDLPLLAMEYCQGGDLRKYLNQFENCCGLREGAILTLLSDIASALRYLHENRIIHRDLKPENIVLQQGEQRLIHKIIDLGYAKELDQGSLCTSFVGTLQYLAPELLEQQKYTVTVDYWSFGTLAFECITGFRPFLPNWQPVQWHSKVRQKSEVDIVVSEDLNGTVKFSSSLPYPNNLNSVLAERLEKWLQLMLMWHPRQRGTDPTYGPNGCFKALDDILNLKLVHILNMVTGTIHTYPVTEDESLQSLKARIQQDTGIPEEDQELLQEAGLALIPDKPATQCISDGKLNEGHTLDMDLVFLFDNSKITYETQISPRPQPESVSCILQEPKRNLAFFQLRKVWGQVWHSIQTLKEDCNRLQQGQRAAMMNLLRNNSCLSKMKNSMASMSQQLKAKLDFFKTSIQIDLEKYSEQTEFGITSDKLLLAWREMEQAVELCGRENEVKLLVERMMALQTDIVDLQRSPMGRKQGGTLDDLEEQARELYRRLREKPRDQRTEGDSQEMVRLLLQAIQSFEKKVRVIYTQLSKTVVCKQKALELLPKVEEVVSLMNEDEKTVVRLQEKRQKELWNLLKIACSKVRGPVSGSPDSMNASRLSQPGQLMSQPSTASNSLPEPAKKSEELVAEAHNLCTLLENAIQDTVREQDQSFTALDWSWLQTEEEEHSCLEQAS

[17] = target: MAP kinase-activated protein kinase 3 (Homo sapiens) (UniProt Q16644); assay: Inhibition of recombinant human MAPKAPK3 (2 to end residues) at 1 uM using KKLNRTLSVA as substrate incubated for 40 mins in presence of [gamma-33P]-ATP by scintillation counting method relative to control; outline: as §2
[18] = target: Serine/threonine-protein kinase NIM1 (Homo sapiens) (UniProt Q8IY84); assay: Inhibition of recombinant human full length NIM1 at 1 uM using KKKVSRSGLYRSPSMPENLNRPR as substrate incubated for 40 mins in presence of [gamma-33P]-ATP by scintillation counting method relative to control
[19] = system: T47D; assay: Induction of cell cycle arrest in human T47D cells assessed as accumulation in G2/M phase at 20 to 40 nM incubated for 36 hrs by propidium iodide staining based flow cytometry; format: functional; outline: as §1
[20] = target: Dual specificity mitogen-activated protein kinase kinase 6 (Homo sapiens) (UniProt P52564); assay: Inhibition of recombinant human MKK6 (4 to end residues) at 1 uM using unactive SAPK2a as substrate incubated for 40 mins in presence of [gamma-33P]-ATP by scintillation counting method relative to control
Sequence of Dual specificity mitogen-activated protein kinase kinase 6 (Homo sapiens) (P52564 whole entry): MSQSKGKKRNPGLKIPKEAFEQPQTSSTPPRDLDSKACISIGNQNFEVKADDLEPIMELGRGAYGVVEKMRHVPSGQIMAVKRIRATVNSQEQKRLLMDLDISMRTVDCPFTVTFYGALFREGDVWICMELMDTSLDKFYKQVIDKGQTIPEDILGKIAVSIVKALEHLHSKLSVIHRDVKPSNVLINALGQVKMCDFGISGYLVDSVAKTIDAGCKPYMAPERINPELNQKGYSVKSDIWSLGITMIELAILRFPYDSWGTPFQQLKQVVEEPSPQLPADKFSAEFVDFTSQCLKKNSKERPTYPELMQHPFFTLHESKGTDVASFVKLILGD

[21] = system: SiHa; assay: Antitumor activity against human SiHa cells xenografted in orally dosed NOD/SCID BALB/c mouse assessed as reduction in Ki67 expression measured after 21 days by hematoxylin and eosin staining based immunohistochemistry; format: functional, organism-based
Outline: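 Female NOD/SCID Balb/c mice, 6–8 weeks old, received 2×10^6 SiHa cells subcutaneously in the right flank. Once tumors reached 100 mm³, mice were randomized, 5 per group, and gavaged once daily for 21 days. Formalin-fixed, paraffin-embedded tumor sections were stained with Ki67 or CD31 antibody (1:100, 4 °C overnight), then biotin secondary and ABC-peroxidase/DAB, with hematoxylin counterstain.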

In the case of COc1cc2nccc(Oc3ccc(NC(=O)C4(C(=O)Nc5ccc(F)cc5)CC4)cc3)c2cc1OC [CABOZANTINIB], the Activity [1] is reported as “Active”.

Compound Cc1ccc(NC(=O)C2(C(=O)Nc3ccc(Nc4ncc(F)c(-c5cc(F)c6nc(C)n(C(C)C)c6c5)n4)cc3)CC2)cc1 has an inhibition [2] of 37%, an inhibition [3] of 1% and an inhibition [4] of 40%. The inhibition [5] was 0%, the inhibition [6] was 2% and the inhibition [7] was 72%. For the same compound, the inhibition [8] was 48%, the inhibition [9] was 53% and the Activity [10] was “Non-Toxic”. For the same compound, the inhibition [11] was 17%, the inhibition [12] was 70% and the inhibition [13] was 27%. The inhibition [14] was 0%, the Activity [15] was “Non-Toxic” and the inhibition [16] was 11%. The inhibition [17] was 0%, the inhibition [18] was 66% and the Activity [19] was “Active”. For the same compound, the inhibition [20] was 16% and the inhibition [21] was “Dose-dependent effect”.
